The source of these data is ChEMBL document CHEMBL1128317, “Phenoxypropylamines: a new series of squalene synthase inhibitors” (J Med Chem, 1995).

pIC50: −log10 of the molar value.

The assay addresses T1, Squalene synthase (Rattus norvegicus, UniProt Q02769).
T1 sequence (Q02769 whole entry): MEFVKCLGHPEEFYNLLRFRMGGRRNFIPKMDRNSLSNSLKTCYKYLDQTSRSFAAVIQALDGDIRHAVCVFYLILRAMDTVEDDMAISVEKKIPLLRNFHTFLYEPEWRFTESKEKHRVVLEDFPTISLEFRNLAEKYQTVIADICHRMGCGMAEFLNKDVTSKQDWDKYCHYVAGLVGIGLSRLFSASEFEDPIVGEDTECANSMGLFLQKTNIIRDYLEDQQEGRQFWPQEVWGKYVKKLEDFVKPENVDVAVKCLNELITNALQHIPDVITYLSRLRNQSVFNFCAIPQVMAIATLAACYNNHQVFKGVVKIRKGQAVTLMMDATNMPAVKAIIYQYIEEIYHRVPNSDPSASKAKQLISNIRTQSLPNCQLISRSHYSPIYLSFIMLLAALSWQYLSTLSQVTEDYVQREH
Description: Inhibition of rat microsomal squalene synthase. The method in brief: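 Rat liver microsomal protein (20 μg) incubated at 37 °C in 50 mM potassium phosphate with 4.95 mM MgCl2, 9.9 mM KF and 0.9 mM NADPH. 1-[3H]farnesyl pyrophosphate was added to 20 μM final, and the reaction was stopped after 15 min with 4% KOH. Labeled squalene was isolated on a C18 column. IC50 was derived from % inhibition versus controls (duplicates per concentration, 6–8 controls).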
In turn, `CCCCOc1ccc(OCCCNC(C)C)cc1` showed a negative logarithm of the IC50 (pIC50) of 7.25. The figure for `CCC(=O)Oc1ccc(OCCCNC(C)C)cc1` is 8.52. The figure for `CC(C)NCC(O)COc1ccccc1Cc1ccccc1` (stereo not given) is 5.06. The figure for `C=CCc1cc(C(=O)CCC)ccc1OCC(O)CNC(C)C` (stereo not given) is 8.35; for `CC(C)=CCC/C(C)=C/CC/C(C)=C/CCOP(=O)(O)C(=O)O` it is 4.52. As to `C=CCc1cc(OCCCC)ccc1OCCCNC(C)C`, the negative logarithm of the IC50 (pIC50) is 9.22. Take `C=CCc1cc(-c2ccccc2)ccc1OCCCNC(C)C`: the pIC50 is 11.40.

`CC(C)NCCCOc1cccc(-c2ccccc2)c1` showed a negative logarithm of the IC50 (pIC50) of 6.22. `CCCCOc1ccc(OCC(CNC(C)C)OC)cc1` (stereo not given) gave a pIC50 of 5.48. The figure for `CC(C)NCCCOc1ccc(-c2cccnc2)cc1` is below 5.60. For the compound `CC(C)NCC(O)COc1ccc(-c2ccccc2)cc1` (stereo not given), the pIC50 was 5.52.

Turning to `C=CCc1cc(NC(C)=O)ccc1OCCCNC(C)C`, the negative-log IC50 (pIC50) is 7.19.

For the compound `C=CCc1cc(NC(=O)CC)ccc1OCCCNC(C)C`, the pIC50 is 8.30. The figure for `C=CCc1cc(C(=O)CCC)ccc1OCCCNC(C)C` is 9.00; for `CCOC(=O)c1ccc(OCC(O)CNC(C)C)cc1` (stereo not given) it is 5.85; for `CCC(=O)Nc1ccc(OCC(O)CNC(C)C)c(Cc2ccccc2)c1` (stereo not given) it is 6.05. The figure for `CC(C)=CCC/C(C)=C/c1ccccc1OCCCN(C)C(C)C` is below 5.60. Then `C=CCc1ccccc1OCCCNC(C)C`, with 7.25; and `CC(C)NCCCOc1ccccc1Cc1ccccc1`, with 7.92; and `CC(C)NCCCOc1ccc(-c2ccccc2)cc1`, with 6.77. The compound `C=CCc1ccccc1OCC(O)CNC(C)C` (stereo not given) [ALPRENOLOL] had a pIC50 of 5.38. This pIC50 is 1.39 log units lower than that of the compound before. The figure for `CCC(=O)Nc1ccc(OCCCNC(C)C)c(Cc2ccccc2)c1` is 9.22. Then `CC(=O)Nc1ccc(OCCCNC(C)C)cc1`, with below 5.60; and `C=CCc1cc(N)ccc1OCCCNC(C)C`, with 6.60. For the compound `C=CCc1cc(C(=O)OCC)ccc1OCCCNC(C)C`, the negative-log IC50 (pIC50) is 10.30.
